Test results from ChEMBL document CHEMBL3585292, “Anti-dormant mycobacterial activity and target analysis of nybomycin produced by a marine-derived Streptomyces sp” (2015).
Values after ≈ are worked out from the molar mass of the structure shown. Active and inactive are the calls of the source. The calls are words filed in the database; no cut-off is given here.

Tests used:
[1] = tested on: Mycolicibacterium smegmatis; test: Antibacterial activity against Mycobacterium smegmatis MC2 155 under hypoxic condition after 96 hrs by MTT assay; type: functional; conditions: str. MC2 155, 96 h
How it was run: (§1)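 MTT microdilution. Mid-log bacilli in 7H9 with 10% OADC, 0.5% glycerol, 0.05% Tween 80, seeded at 1 × 10⁴ CFU/0.1 mL (M. smegmatis) or 1 × 10⁵ CFU/0.1 mL (BCG, M. tuberculosis), then serially diluted sample added. Aerobic incubation at 37 °C; hypoxic incubation at 37 °C under N2 with 0.2% O2. MTT (0.5 mg/mL, 50 µL) added for 12 h more, OD560 read to give MIC.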

[2] = Binding affinity to pMV206 DNA (unknown origin) with cloned 700476 to 702854 bp of Mycobacterium bovis BCG genome overexpressed in Mycobacterium smegmatis ICHO1036 at 260 pmol after 1 hr by agarose gel electrophoresis
[3] = tested on: Mycolicibacterium smegmatis; test: Antibacterial activity against Mycobacterium smegmatis MC2 155 under aerobic condition after 36 hrs by MTT assay; type: functional; conditions: str. MC2 155, 36 h; how it was run: as §1
[4] = Inhibition of nybomycin probe (2) binding to pMV206 DNA (unknown origin) with cloned 700476 to 702854 bp of Mycobacterium bovis BCG genome overexpressed in Mycobacterium smegmatis ICHO1036 at 60 uM after 1 hr by agarose gel electrophoresis
[5] = tested on: Mycolicibacterium smegmatis; test: Antibacterial activity against Mycobacterium smegmatis ICHO1034 harboring pMV206 with cloned 685769 to 689308 bp of Mycobacterium bovis BCG genome at 4 ug/ml by agar plate method; type: functional, organism-based
[6] = tested on: Mycolicibacterium smegmatis; test: Antibacterial activity against Mycobacterium smegmatis ICHO1035 harboring pMV206 with cloned 696695 to 700844 bp of Mycobacterium bovis BCG genome at 2 ug/ml by agar plate method; type: functional, organism-based
[7] = tested on: Mycolicibacterium smegmatis; test: Antibacterial activity against Mycobacterium smegmatis ICHO1037 harboring pMV261 with cloned 4109204 to 4110235 bp of Mycobacterium bovis BCG genome at 2 ug/ml by agar plate method; type: functional, organism-based
[8] = tested on: Mycolicibacterium smegmatis; test: Antibacterial activity against Mycobacterium smegmatis ICHO2012 harboring pYUB415 with cloned 686465 to 716464 bp of Mycobacterium bovis BCG genome at 2 ug/ml by agar plate method; type: functional, organism-based
[9] = tested on: Mycolicibacterium smegmatis; test: Antibacterial activity against Mycobacterium smegmatis ICHO1036 harboring pMV206 with cloned 700476 to 702854 bp of Mycobacterium bovis BCG genome at 2 ug/ml by agar plate method; type: functional, organism-based
[10] = tested on: Mycolicibacterium smegmatis; test: Antibacterial activity against Mycobacterium smegmatis ICHO1035 harboring pMV206 with cloned 696695 to 700844 bp of Mycobacterium bovis BCG genome at 4 ug/ml by agar plate method; type: functional, organism-based
[11] = tested on: Mycolicibacterium smegmatis; test: Antibacterial activity against Mycobacterium smegmatis ICHO1036 harboring pMV206 with cloned 700476 to 702854 bp of Mycobacterium bovis BCG genome at 4 ug/ml by agar plate method; type: functional, organism-based
[12] = tested on: Mycobacterium tuberculosis; test: Antibacterial activity against Mycobacterium tuberculosis T1413 under aerobic condition after 7 days by MTT assay; type: functional; conditions: T1413, 168 h; how it was run: as §1
[13] = tested on: Mycobacterium tuberculosis; test: Antibacterial activity against Mycobacterium tuberculosis H37Rv under aerobic condition after 7 days by MTT assay; type: functional; conditions: 168 h; how it was run: as §1
[14] = tested on: Mycolicibacterium smegmatis; test: Antibacterial activity against Mycobacterium smegmatis MC2 155 assessed as induction of morphological changes at 1 ug/ml after 48 hrs by phase contrast/scanning electron microscopic analysis; type: functional, organism-based; conditions: str. MC2 155
[15] = tested on: Mycolicibacterium smegmatis; test: Antibacterial activity against Mycobacterium smegmatis ICHO1037 harboring pMV261 with cloned 4109204 to 4110235 bp of Mycobacterium bovis BCG genome at 4 ug/ml by agar plate method; type: functional, organism-based
[16] = tested on: Mycolicibacterium smegmatis; test: Antibacterial activity against Mycobacterium smegmatis ICHO1034 harboring pMV206 with cloned 685769 to 689308 bp of Mycobacterium bovis BCG genome at 2 ug/ml by agar plate method; type: functional, organism-based
[17] = tested on: Mycolicibacterium smegmatis; test: Antibacterial activity against Mycobacterium smegmatis ICHO1038 harboring pMV261 with cloned 4126836 to 4129396 bp of Mycobacterium bovis BCG genome at 4 ug/ml by agar plate method; type: functional, organism-based
[18] = tested on: Mycobacterium tuberculosis; test: Antibacterial activity against Mycobacterium tuberculosis T1538 under aerobic condition after 7 days by MTT assay; type: functional; conditions: T1538, 168 h; how it was run: as §1
[19] = tested on: Mycolicibacterium smegmatis; test: Antibacterial activity against Mycobacterium smegmatis ICHO2012 harboring pYUB415 with cloned 686465 to 716464 bp of Mycobacterium bovis BCG genome at 4 ug/ml by agar plate method; type: functional, organism-based
[20] = Binding affinity to pMV206 DNA (unknown origin) at 260 pmol after 1 hr by agarose gel electrophoresis
[21] = Binding affinity to pMV206 DNA (unknown origin) with cloned 696695 to 700844 bp of Mycobacterium bovis BCG genome overexpressed in Mycobacterium smegmatis ICHO1035 at 260 pmol after 1 hr by agarose gel electrophoresis

COC(=O)CCCc1cn(CCOCCOCCOCCOCCOCCOCCOCCOCCOCCOCCNC(=O)CCCC[C@@H]2SC[C@@H]3NC(=O)N[C@@H]32)nn1
MIC [1]: > 200 µg/mL
Activity [2]: inactive
MIC [3]: > 200 µg/mL

NNC(=O)c1ccncc1 [ISONIAZID]
MIC [1]: 25 µg/mL (≈ 182 µM)
inhibition [4]: inactive
MIC [3]: 2.5 µg/mL (≈ 18.2 µM)

Cc1cc(=O)n2c3c(c4c(cc13)c(CO)cc(=O)n4C)OC2
MIC [1]: 1 µg/mL (≈ 3.35 µM)
Activity [5]: Active
Activity [6]: Active
Activity [7]: Active
inhibition [4]: Active
Activity [8]: inactive
Activity [9]: inactive
Activity [10]: Active
Activity [11]: Active
MIC [12]: 6.3 µg/mL (≈ 21.1 µM)
MIC [13]: 4.2 µg/mL (≈ 14.1 µM)
Activity [14]: Active
Activity [15]: Active
MIC [3]: 1 µg/mL (≈ 3.35 µM)
Activity [16]: inactive
Activity [17]: Active
MIC [18]: 5.2 µg/mL (≈ 17.4 µM)
Activity [19]: inactive

Cc1cc(=O)n2c3c(c4c(cc13)c(COC(=O)CCCc1cn(CCOCCOCCOCCOCCOCCOCCOCCOCCOCCOCCNC(=O)CCCC[C@@H]3SC[C@@H]5NC(=O)N[C@@H]53)nn1)cc(=O)n4C)OC2
MIC [1]: 6.25 µg/mL (≈ 5.46 µM)
Activity [20]: Active
Activity [21]: Active
Activity [2]: Active
MIC [3]: 25 µg/mL (≈ 21.8 µM)
